Measurements: ChEMBL document CHEMBL1158729, “Antioxidant phenolic glycosides from Moricandia arvensis” (J Nat Prod, 2005)
In brackets after ≈: the same amount, converted by molar mass. Activity calls are given as the source filed them. The calls are words filed in the database; no cut-off is given here.

Tests used:
Assay type in all cases: functional
[1] = Antioxidant activity assessed as ABTS radical scavenging activity after 15 mins by TEAC method
Procedure, shortened: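 ABTS radical cation formed from 7 mM ABTS with potassium persulfate (2.4 mM final), held 16 h dark at room temperature, then diluted with water to A734 0.700 ± 0.03. Samples in H2O-EtOH at 5-8 concentrations (0 to 20 µM final). A734 decrease read at 1, 2, 5, 10, 15 min, triplicate, with solvent blanks. Expressed as mM Trolox equivalent to 1.0 mM or 1 mg/mL sample.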

[2] = Antioxidant activity assessed as reduction of […]/ferricyanide complex after 20 mins
Procedure, shortened: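 Samples (0.02-1.0 mg) in water, mixed with […] phosphate buffer pH 6.6 and 1% potassium ferricyanide, 20 min at 50 °C. Reaction stopped with 10% TCA, centrifuged, and supernatant mixed with water and 0.1% FeCl3. A700 read against blank. Means of three independent samples fitted by linear regression. IC50 taken as the concentration giving an absorbance change of 0.50. α-Tocopherol and quercetin used as standards.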

[3] = system: Radical scavenging activity; assay: Antioxidant activity assessed as DPPH radical scavenging activity at 15 ug/mL after 30 to 45 mins
Procedure, shortened: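 Sample added to freshly prepared 0.004% DPPH in MeOH (final-volume ratio 50:950 µL), vortexed 15 s. Absorbance at 515 nm read at room temperature after 30-45 min, once steady state was reached. Triplicate. % inhibition = (1 − As/A0) × 100 against control. α-Tocopherol and quercetin used as standards.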

| Structure (SMILES) | Trolox equivalent antioxidant capacity (TEAC) [1] | IC50 [2] | Activity [3] | Activity [1] | Activity [2] |
| --- | --- | --- | --- | --- | --- |
| C[C@@H]1O[C@@H](Oc2cc(O)c3c(=O)c(O[C@@H]4O[C@H](CO)[C@@H](O)[C@H](O)[C@H]4O)c(-c4ccc(O[C@@H]5O[C@H](CO)[C@@H](O)[C@H](O)[C@H]5O)c(O)c4)oc3c2)[C@H](O)[C@H](O)[C@H]1O [MORICANDIN] | 1.23 mM | 48.1 µg/mL (≈ 62.3 µM) | 60% | – | – |
| OC[C@H]1O[C@@H](OCCc2ccccc2)[C@H](O)[C@@H](O)[C@@H]1O | – | – | – | inactive | inactive |
| COC(=O)/C=C/c1ccc(O[C@@H]2O[C@H](CO)[C@@H](O)[C@H](O)[C@H]2O)c(O)c1 | 0.89 mM | 486.2 µg/mL (≈ 1360 µM) | – | – | – |
| O=C(/C=C/c1ccc(O)c(O)c1)O[C@@H]1O[C@H](CO)[C@@H](O)[C@H](O)[C@H]1O | 1.91 mM | 33.5 µg/mL (≈ 97.9 µM) | 72% | – | – |
| O=C(/C=C/c1ccc(O[C@@H]2O[C@H](CO)[C@@H](O)[C@H](O)[C@H]2O)c(O)c1)O[C@@H]1O[C@H](CO)[C@@H](O)[C@H](O)[C@H]1O | 1.06 mM | 95.9 µg/mL (≈ 190 µM) | – | – | – |
| O=C(O[C@@H]1O[C@H](CO)[C@@H](O)[C@H](O)[C@H]1O)c1ccc(O[C@@H]2O[C@H](CO)[C@@H](O)[C@H](O)[C@H]2O)cc1 | 0.28 mM | 735.4 µg/mL (≈ 1590 µM) | – | – | – |
| Cc1c(C)c2c(c(C)c1O)CC[C@@](C)(CCC[C@H](C)CCC[C@H](C)CCCC(C)C)O2 [ALPHA-TOCOPHEROL] | – | 106.9 µg/mL (≈ 248 µM) | 87% | – | – |
| O=c1c(O)c(-c2ccc(O)c(O)c2)oc2cc(O)cc(O)c12 [QUERCETIN] | – | 24.4 µg/mL (≈ 80.7 µM) | 87% | 4.26 mM | – |
| COC(=O)/C=C/c1cc(O)cc(O[C@@H]2O[C@H](CO)[C@@H](O)[C@H](O)[C@H]2O)c1 | 0.35 mM | 630.8 µg/mL (≈ 1770 µM) | – | – | – |
| O=C(O[C@@H]1O[C@H](CO)[C@@H](O)[C@H](O)[C@H]1O)c1ccc(O)cc1 | – | – | – | inactive | inactive |
